From ChEMBL document CHEMBL1629597, “In vitro evaluation of the antimicrobial activity of ceftaroline against cephalosporin-resistant isolates of Streptococcus pneumoniae” (2009)
Values after ≈ are worked out from the molar mass of the structure shown.

What was measured:
Type in all cases: functional
Streptococcus pneumoniae [1] = assay: Antimicrobial activity against Streptococcus pneumoniae R6 transformed with Streptococcus pneumoniae 3191 pbp2x and Streptococcus pneumoniae 72521 pbp2b genes by broth microdilution method
Procedure, shortened: (§1)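 Reference broth microdilution MIC per CLSI guidelines, testing ceftaroline, penicillin, ceftriaxone and cefotaxime against susceptible laboratory strain R6 and R6 transformants. The transformants carry pbp and/or murM genes with β-lactam-resistance mutations, or genomic DNA, from donors 3191 (Hungarian clone) and 72521 (French isolate). MICs are in μg/ml.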

Streptococcus pneumoniae [2] = assay: Antimicrobial activity against Streptococcus pneumoniae R6 transformed with Streptococcus pneumoniae 3191 pbp2x, pbp2b, pbp1a and Streptococcus pneumoniae 72521 murM genes by broth microdilution method; procedure, shortened: as §1
Streptococcus pneumoniae [3] = assay: Antimicrobial activity against Streptococcus pneumoniae R6 transformed with Streptococcus pneumoniae 72521 pbp2x and pbp2b genes by broth microdilution method; procedure, shortened: as §1
Streptococcus pneumoniae [4] = assay: Antimicrobial activity against Streptococcus pneumoniae R6 transformed with Streptococcus pneumoniae 3191 pbp2x and pbp2b genes by broth microdilution method; procedure, shortened: as §1
Streptococcus pneumoniae [5] = assay: Antimicrobial activity against Streptococcus pneumoniae R6 transformed with Streptococcus pneumoniae 72521 murM, pbp2x, pbp2b and Streptococcus pneumoniae 3191 pbp1a genes by broth microdilution method; procedure, shortened: as §1
Streptococcus pneumoniae [6] = assay: Antimicrobial activity against Streptococcus pneumoniae R6 by broth microdilution method; procedure, shortened: as §1
Streptococcus pneumoniae [7] = assay: Antimicrobial activity against Streptococcus pneumoniae R6 transformed with Streptococcus pneumoniae 3191 pbp2x, pbp2b, murM and Streptococcus pneumoniae 72521 pbp1a genes by broth microdilution method; procedure, shortened: as §1
Streptococcus pneumoniae [8] = assay: Antimicrobial activity against Streptococcus pneumoniae R6 transformed with Streptococcus pneumoniae 3191 pbp2x, pbp2b, pbp1a genes by broth microdilution method; procedure, shortened: as §1
Streptococcus pneumoniae [9] = assay: Antimicrobial activity against Streptococcus pneumoniae R6 transformed with Streptococcus pneumoniae 72521 genomic DNA, pbp2x, pbp1a and pbp2b genes by broth microdilution method; procedure, shortened: as §1
Streptococcus pneumoniae [10] = assay: Antimicrobial activity against Streptococcus pneumoniae 3191 by broth microdilution method
Streptococcus pneumoniae [11] = assay: Antimicrobial activity against Streptococcus pneumoniae R6 transformed with Streptococcus pneumoniae 72521 genomic DNA, pbp2x, pbp1a, pbp2b and Streptococcus pneumoniae 3191 pbp1a genes by broth microdilution method; procedure, shortened: as §1
Streptococcus pneumoniae [12] = assay: Antimicrobial activity against Streptococcus pneumoniae by broth microdilution method
Streptococcus pneumoniae [13] = assay: Antimicrobial activity against Streptococcus pneumoniae 72521 by broth microdilution method
Streptococcus pneumoniae [14] = assay: Antimicrobial activity against Streptococcus pneumoniae R6 transformed with Streptococcus pneumoniae 3191 pbp2x gene by broth microdilution method; procedure, shortened: as §1
Streptococcus pneumoniae [15] = assay: Antimicrobial activity against Streptococcus pneumoniae R6 transformed with Streptococcus pneumoniae 3191 pbp2b, pbp1a and murM genes by broth microdilution method; procedure, shortened: as §1
Streptococcus pneumoniae [16] = assay: Antimicrobial activity against Streptococcus pneumoniae R6 transformed with Streptococcus pneumoniae 72521 pbp2x, pbp1a, pbp2b and Streptococcus pneumoniae 3191 murM genes by broth microdilution method; procedure, shortened: as §1
Streptococcus pneumoniae [17] = assay: Antimicrobial activity against Streptococcus pneumoniae R6 transformed with Streptococcus pneumoniae 3191 pbp2x and pbp1a genes by broth microdilution method; procedure, shortened: as §1
Streptococcus pneumoniae [18] = assay: Antimicrobial activity against Streptococcus pneumoniae R6 transformed with Streptococcus pneumoniae 72521 pbp2x, pbp2b and Streptococcus pneumoniae 3191 pbp1a genes by broth microdilution method; procedure, shortened: as §1
Streptococcus pneumoniae [19] = assay: Antimicrobial activity against Streptococcus pneumoniae R6 transformed with Streptococcus pneumoniae 72521 pbp2x, pbp1a, pbp2b genes and Streptococcus pneumoniae 3191 genomic DNA by broth microdilution method; procedure, shortened: as §1
Streptococcus pneumoniae [20] = assay: Antimicrobial activity against Streptococcus pneumoniae R6 transformed with Streptococcus pneumoniae 72521 pbp2x, pbp1a and pbp2b genes by broth microdilution method; procedure, shortened: as §1
Streptococcus pneumoniae [21] = assay: Antimicrobial activity against Streptococcus pneumoniae R6 transformed with Streptococcus pneumoniae 72521 pbp2x gene by broth microdilution method; procedure, shortened: as §1

SMILES | MIC (Streptococcus pneumoniae [1]) [µg/mL] | MIC (Streptococcus pneumoniae [2]) [µg/mL] | MIC (Streptococcus pneumoniae [3]) [µg/mL] | MIC (Streptococcus pneumoniae [4]) [µg/mL] | MIC (Streptococcus pneumoniae [5]) [µg/mL] | MIC (Streptococcus pneumoniae [6]) [µg/mL] | MIC (Streptococcus pneumoniae [7]) [µg/mL] | MIC (Streptococcus pneumoniae [8]) [µg/mL] | MIC (Streptococcus pneumoniae [9]) [µg/mL] | MIC (Streptococcus pneumoniae [10]) [µg/mL] | MIC (Streptococcus pneumoniae [11]) [µg/mL] | MIC50 (Streptococcus pneumoniae [12]) [µg/mL] | MIC90 (Streptococcus pneumoniae [12]) [µg/mL] | MIC (Streptococcus pneumoniae [13]) [µg/mL] | MIC (Streptococcus pneumoniae [14]) [µg/mL] | MIC (Streptococcus pneumoniae [15]) [µg/mL] | MIC (Streptococcus pneumoniae [16]) [µg/mL] | MIC (Streptococcus pneumoniae [17]) [µg/mL] | MIC (Streptococcus pneumoniae [18]) [µg/mL] | MIC (Streptococcus pneumoniae [19]) [µg/mL] | further results
CC1(C)S[C@@H]2[C@H](NC(=O)[C@H](N)c3ccc(O)cc3)C(=O)N2[C@H]1C(=O)O [AMOXICILLIN] | 0.19 (≈ 0.52 µM) | 4 (≈ 10.9 µM) | 0.094 (≈ 0.257 µM) | 0.19 (≈ 0.52 µM) | 3 (≈ 8.21 µM) | ≤ 0.015 | 1.5 (≈ 4.1 µM) | 4 (≈ 10.9 µM) | 1 (≈ 2.74 µM) | 8 (≈ 21.9 µM) | 1.5 (≈ 4.1 µM) | 8 (≈ 21.9 µM) | > 8 | 8 (≈ 21.9 µM) | 0.047 (≈ 0.129 µM) | 0.023 (≈ 0.0629 µM) | 1 (≈ 2.74 µM) | 0.032 (≈ 0.0876 µM) | 0.75 (≈ 2.05 µM) | 1 (≈ 2.74 µM) | MIC (Streptococcus pneumoniae [20]): 0.5 µg/mL (≈ 1.37 µM)
CO/N=C(\C(=O)N[C@@H]1C(=O)N2C(C(=O)O)=C(COC(C)=O)CS[C@H]12)c1csc(N)n1 [CEFOTAXIME] | 1 (≈ 2.2 µM) | 16 (≈ 35.1 µM) | 0.5 (≈ 1.1 µM) | 0.5 (≈ 1.1 µM) | 4 (≈ 8.78 µM) | 0.03 (≈ 0.0659 µM) | 2 (≈ 4.39 µM) | 16 (≈ 35.1 µM) | 2 (≈ 4.39 µM) | 4 (≈ 8.78 µM) | 4 (≈ 8.78 µM) | 8 (≈ 17.6 µM) | 8 (≈ 17.6 µM) | 2 (≈ 4.39 µM) | 0.03 (≈ 0.0659 µM) | 0.03 (≈ 0.0659 µM) | 2 (≈ 4.39 µM) | 0.06 (≈ 0.132 µM) | 2 (≈ 4.39 µM) | 2 (≈ 4.39 µM) | MIC (Streptococcus pneumoniae [21]): 0.06 µg/mL (≈ 0.132 µM); MIC (Streptococcus pneumoniae [20]): 2 µg/mL (≈ 4.39 µM)
CO/N=C(\C(=O)N[C@@H]1C(=O)N2C(C(=O)O)=C(CSc3nc(=O)c(O)nn3C)CS[C@H]12)c1csc(N)n1 [CEFTRIAXONE] | 2 (≈ 3.61 µM) | 8 (≈ 14.4 µM) | 1 (≈ 1.8 µM) | 1 (≈ 1.8 µM) | 4 (≈ 7.21 µM) | 0.03 (≈ 0.0541 µM) | 4 (≈ 7.21 µM) | 4 (≈ 7.21 µM) | 0.5 (≈ 0.902 µM) | 8 (≈ 14.4 µM) | 2 (≈ 3.61 µM) | 8 (≈ 14.4 µM) | 8 (≈ 14.4 µM) | 4 (≈ 7.21 µM) | 2 (≈ 3.61 µM) | 0.06 (≈ 0.108 µM) | 1 (≈ 1.8 µM) | 2 (≈ 3.61 µM) | 2 (≈ 3.61 µM) | 2 (≈ 3.61 µM) | MIC (Streptococcus pneumoniae [21]): 0.5 µg/mL (≈ 0.902 µM); MIC (Streptococcus pneumoniae [20]): 0.5 µg/mL (≈ 0.902 µM)
C[C@@H](O)[C@H]1C(=O)N2C(C(=O)O)=C(S[C@@H]3CN[C@H](C(=O)N(C)C)C3)[C@H](C)[C@H]12 [MEROPENEM] |  |  |  |  |  |  |  |  |  |  |  | 1 (≈ 2.61 µM) | 2 (≈ 5.22 µM) |  |  |  |  |  |  |  | 
CC1(C)S[C@@H]2[C@H](NC(=O)Cc3ccccc3)C(=O)N2[C@H]1C(=O)O [PENICILLIN G] | 2 (≈ 5.98 µM) | 8 (≈ 23.9 µM) | 0.5 (≈ 1.5 µM) | 1 (≈ 2.99 µM) | 2 (≈ 5.98 µM) | 0.015 (≈ 0.0449 µM) | 8 (≈ 23.9 µM) | 4 (≈ 12 µM) | 1 (≈ 2.99 µM) | 16 (≈ 47.8 µM) | 2 (≈ 5.98 µM) | 8 (≈ 23.9 µM) | 8 (≈ 23.9 µM) | 4 (≈ 12 µM) | 2 (≈ 5.98 µM) | 0.03 (≈ 0.0897 µM) | 1 (≈ 2.99 µM) | 2 (≈ 5.98 µM) | 1 (≈ 2.99 µM) | 8 (≈ 23.9 µM) | MIC (Streptococcus pneumoniae [21]): 0.5 µg/mL (≈ 1.5 µM); MIC (Streptococcus pneumoniae [20]): 0.5 µg/mL (≈ 1.5 µM)
